Shown are actives, neighbours in structure and some others; about 4.3% of the full set was active somewhere.
Hep lipid drop – hepatic lipid droplet formation modulation. AML12 mouse hepatocytes, oleate lipid droplets, BODIPY imaging. inhibition, % at 6.5 µM. 0.4% of 240,000 active;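 active = lipid droplet intensity inhibited by at least 50%, with more than 500 cells counted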
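Assay system: AML12 hepatocytes (mouse) / Also added: 100 µM oleic acid challenge / Times: overnight treatment with compound plus oleate / Detection: high-content imaging of BODIPY-stained droplets and DAPI nuclei / Evaluation: % inhibition of lipid droplet signal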
SMARCA2 act – SMARCA2 function activation, primary screen; MG213 cells, MMTV-luciferase reporter, dexamethasone, overnight; activation, % at 9.1 µM; 1% of 370,000 active; in the data active = activation above about 7.8%;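 also: 0% = vehicle wells and 100% = reference activator wells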
AHR activator – activates the human aryl hydrocarbon receptor; P35869; AHR-responsive luciferase reporter cells, luminescence; activation, % at 5 µM; 2.5% of 320,000 active; in the data active = activation above about 47%;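 also: 0% = vehicle wells and 100% = reference agonist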
SR-BI DiI-HDL act – SR-BI HDL lipid transfer activation; CHO ldlA[mSR-BI] cells, DiI-HDL uptake fluorescence, 3 h; 100 = double the neutral-control signal; activation, % at 12.5 µM; 0.096% of 320,000 active;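 active = mean replicate activation of at least 60% and every replicate at or above 60%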;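 also: 0% = median plate neutral-control signal and 100% = twice that signal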
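material = CHO ldlA[mSR-BI] cells | medium = Ham's F12 with 0.5% BSA, HEPES 25 mM, pH 7.4 | reagent = fluorescent DiI-HDL, 10 µg/mL final | compound dosing = single-point compound dose | incubation = 3 h, 37 °C | measured by = bottom-read fluorescence, 550/595 nm | measure = HDL uptake via cellular fluorescence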
CR mimetic SO – yeast age-related superoxide inhibition as caloric restriction mimetic; S. cerevisiae aged cells, superoxide DHE fluorescence; stronger effect = lower value; superoxide response (% of plate mean), % at 10 µM; 0.18% of 330,000 active; AID 2690;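 active = superoxide response under a set limit, about three screen SD below normal, cut at about 65% in these data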;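 also: yeast aged for seven days with compound at 30 °C before DHE staining; 100% = average MFI of all compound-treated wells on the plate with controls excluded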
SR-BI DiI inh – blocks mouse SR-BI lipid uptake from DiI-HDL; Q61009; ldlA[mSR-BI] CHO cells, DiI-HDL uptake fluorescence, 3 h; inhibition, % at 12.5 µM; 0.96% of 320,000 active;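 active = mean replicate inhibition of at least 70% and a set share of replicates each scoring 70 or more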;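 also: 0% = median of neutral control wells and 100% = median of positive control wells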
Target sequence (Q61009 whole entry, looked up): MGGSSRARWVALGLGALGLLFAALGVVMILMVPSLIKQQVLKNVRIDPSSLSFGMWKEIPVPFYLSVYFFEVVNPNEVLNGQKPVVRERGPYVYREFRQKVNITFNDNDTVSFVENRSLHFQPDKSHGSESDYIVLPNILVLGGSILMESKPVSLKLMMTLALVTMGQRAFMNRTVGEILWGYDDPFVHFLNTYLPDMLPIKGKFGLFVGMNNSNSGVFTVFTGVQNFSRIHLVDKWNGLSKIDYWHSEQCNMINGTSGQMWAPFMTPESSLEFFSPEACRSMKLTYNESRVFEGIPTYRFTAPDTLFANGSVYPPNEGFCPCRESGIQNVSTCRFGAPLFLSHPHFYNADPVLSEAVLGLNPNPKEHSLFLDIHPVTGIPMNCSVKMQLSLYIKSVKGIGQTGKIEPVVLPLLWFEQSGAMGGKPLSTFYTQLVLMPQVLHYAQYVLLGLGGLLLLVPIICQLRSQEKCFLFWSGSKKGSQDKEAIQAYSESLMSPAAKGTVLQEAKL
SMARCA2 act conf – confirmation of SMARCA2 (BRM) function activators | activation, % at 9.1 µM | 30% of 3,500 active | MG213 cells, MMTV-luciferase with dexamethasone, luminescence, overnight; MG213 cells expressing E1A, Rb sequestered; DMSO wells 0%, reference activator 100% | shares compounds with SMARCA2 act;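 active = activation above its plate's cutoff, the mean activation of tested wells plus 3 SD, cut at about 7.9% in these data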
VP16 Luc act – counter-screen for SMARCA2 activators: GAL4-VP16 luciferase reporter activation. shares compounds with SMARCA2 act. HEK293 GAL4-VP16 pG5luc reporter, luciferase luminescence; scaled: DMSO wells 0%, SAHA wells 100%. activation, % at 9.1 µM. 41% of 3,500 active;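 active = activation above the solvent-only control well mean plus 3 SD, averaged across control plates, cut at about 5.2% in these data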
An asterisk follows results filed as active; i = inactive; . = no result given.

SMILES | Hep lipid drop | SMARCA2 act | AHR activator | SR-BI DiI-HDL act | CR mimetic SO | SR-BI DiI inh | SMARCA2 act conf | VP16 Luc act
CC(C)c1ccc(CN2CCC2(C)C(=O)Nc2cnc3ccccc3c2)cc1 (stereo unspecified) | . | -7 | . | . | . | . | . | .
COc1ccccc1NC(=O)Nc1nnc(-c2ccco2)s1 | . | . | 5 | . | 114 | . | . | .
CC1(C)COC(c2cc3c(cc2Br)OCO3)OC1 | . | 8.1* | . | -8 | . | 8 | -1 | -2
CC1CCCC(C)N1CCCNC(=O)CN1C(=O)c2cccnc2Oc2ccc(Cl)cc21 (stereo unspecified) | -5 | 8.9* | 0 | -3 | 97 | 3 | -1 | 1
O=C(CC1CC2CCC1C2)NC1CCCCCCC1 (stereo unspecified) | . | 9.5* | 2 | -13 | 96 | 13 | 5 | 4
O=C(CCS(=O)(=O)c1ccccc1)Nc1ccc(F)cc1Cl | . | -3 | . | . | . | . | . | .
c1ccc(-c2nnc(-c3ccccn3)nn2)nc1 | . | 7 | 10 | -3 | 95 | 3 | . | .
C=C1C(=O)[C@]23C[C@H]1CC[C@H]2[C@]1(C)[C@@H](O)CC[C@@](C)(C(=O)O)[C@H]1C[C@@H]3O | . | 21* | . | . | . | . | 37* | 2
O=C(N/N=C/c1ccccn1)c1cccc([N+](=O)[O-])c1 | 10 | 11* | 2 | 8 | 107 | -8 | 2 | 4
CC(=O)OCCCN1CCC2(CCCCC2)C1=O | . | -3 | . | . | . | . | . | .
COc1ccc(-c2nnc(SCC(=O)Nc3ccc(S(=O)(=O)Nc4cc(C)nc(C)n4)cc3)n2-c2ccc(OC)cc2)cc1 | . | 10* | . | . | . | . | 0 | 0
O=C(Nc1ccc2ccccc2c1)c1cccc(F)c1 | 6 | 9.4* | 8 | -45 | 100 | 45 | 3 | 11*
O=S1(=O)c2ccc(Br)cc2OC[C@@H](Cc2ccccc2)N1Cc1cn(CCC2OCCCO2)nn1 | . | -2 | . | . | . | . | . | .
O=C(Nc1ccc2c(c1)OCCO2)c1cc(-c2ccccc2)nc2ccccc12 | . | -3 | 0 | -58 | 98 | 58 | . | .
C/C(CC(=O)Nc1ccc(Cl)cc1C(F)(F)F)=N\NC(=O)c1cccs1 | -1 | 10* | 6 | -21 | 92 | 21 | 4 | 3
O=C([C@@H]1C[C@H]1c1ccccc1)N1CC[C@H]2[C@H](CCCN2Cc2ccc(F)cc2)C1 | . | -2 | . | . | . | . | . | .
Cc1cn2c(=O)c3ncn(C4OC(CO)C(O)C4O)c3n(C)c2n1 (stereo unspecified) | . | 0 | . | . | . | . | . | .
COc1ccc2c(C)cc(=O)[nH]c2c1 | 14 | -1 | -2 | 19 | 96 | -19 | . | .
Cc1ccccc1S(=O)(=O)Nc1ncc(C(F)(F)F)cc1Cl | 3 | -3 | -1 | -3 | 94 | 3 | . | .
CC(CN1C(C)CCCC1C)OC(=O)c1ccccc1Br (stereo unspecified) | 21 | 8.4* | 0 | 17 | 98 | -17 | 2 | 0
O=C(Nc1cc(Br)ccc1O)c1cc(-c2cccs2)on1 | 0 | 9.8* | 2 | . | 108 | . | 8 | 4
C/C(=N\NC(=O)c1cccs1)c1cccnc1 | 0 | 8.4* | 30 | 13 | 99 | -13 | 0 | 1
COC(=O)[C@]12C[C@H](CC(=O)N3CCSCC3)C(=O)N(CCC3=CCCCC3)C1=C[C@H](C1CCCC1)O[C@@H]2C | . | -1 | . | . | . | . | . | .
CC(C)(C)OC(=O)NCCCCCO | . | -1 | -3 | 6 | 113 | -6 | . | .
O=C(NCCC1=CCCCC1)c1coc(=O)c(Br)c1 | . | 20* | 1 | 12 | 89 | -12 | -1 | 5.5*
SMILES | Hep lipid drop | SMARCA2 act | AHR activator | SR-BI DiI-HDL act | CR mimetic SO | SR-BI DiI inh | SMARCA2 act conf | VP16 Luc act
CCN(CC)CCCNC(=O)c1ccc2c3n(nc2c1)-c1ccc(Cl)cc1CO3 | . | 11* | 7 | 12 | . | -12 | 23* | 7.2*
CSc1ccccc1NC(=O)c1cc(C(C)C)on1 | 17 | 8.0* | 13 | -21 | 102 | 21 | 3 | 7.9*
C/C(=N/NC(=O)CN1CCN(Cc2ccccc2Cl)CC1)c1cccc(O)c1 | . | -4 | . | . | . | . | . | .
Clc1ccc(Nc2nc(C3CC3)cs2)cc1 | . | 8.2* | 22 | -28 | 109 | 28 | 5 | 7.1*
Cc1cc(=O)[nH]c(/N=C(\N)Nc2ccc(Oc3ccccc3)cc2)n1 | -1 | -2 | 20 | 16 | 89 | -16 | . | .
Cc1ccc(C)c(C(=O)Cn2ncc(Cl)c(Cl)c2=O)c1 | -8 | 30* | 3 | 3 | 102 | -3 | -14 | 1
CCOc1ccccc1-c1cc(C(=O)N/N=C/c2ccc3c(c2)OCO3)c2ccccc2n1 | -20 | -1 | . | -51 | . | 51 | . | .
COC(=O)CN1C(=O)C2(OCCCO2)c2cc(Br)ccc21 | . | -2 | 2 | 32 | 85 | -32 | . | .
COc1cc2c[n+](C)c3c4ccccc4ccc3c2cc1OC | . | 11* | . | -38 | . | 38 | 42* | 1
Cc1ccsc1C(=O)Nc1nccs1 | -1 | 9.3* | 6 | 17 | 86 | -17 | 3 | 3
COc1cc(NC(=O)c2ccc(C)cc2)c(OC)cc1NC(=O)CN1CCOCC1 | . | 0 | 30 | . | 87 | . | . | .
CC(C)N(C(=O)COC(=O)c1ccccc1C(=O)c1ccc(Cl)c([N+](=O)[O-])c1)C(C)C | 12 | 1 | 0 | 15 | 92 | -15 | . | .
CCOC(=O)c1cc(NC(=O)N2CCCc3ccccc32)c(C)nc1C | . | 2 | 14 | -27 | 83 | 27 | . | .
O=C1c2ccccc2C(=O)c2c(NCCCN(CCO)CCO)cccc21 | 3 | 15* | . | -41 | . | 41 | 40* | 0
O=C1c2cccc3cccc(c23)C(=O)N1c1cccnc1 | . | 8.5* | 16 | -13 | i | 13 | -1 | 1
Nc1nc(SCc2ccccn2)c2ncn(C3CCCC3)c2n1 | . | 8.2* | . | 11 | . | -11 | 5 | 4
CC(=O)N1CCn2c3ccc(C)cc3c3cccc1c32 | 11 | 8.4* | 71* | -14 | 112 | 14 | 6 | 3
O=c1nc(N/N=C/C=C/c2ccccc2)cn[nH]1 | . | 12* | 11 | . | 104 | . | 12* | 6.7*
Cc1ccccc1OCC(=O)NC1=NCCS1 | -2 | 9.0* | 1 | 1 | 103 | -1 | 7 | 12*
CCOc1ccc(CCNC(=O)CCn2cccc2)cc1OCC | . | -2 | 0 | . | 109 | 8 | . | .
